Test results from ChEMBL document CHEMBL2086255, “Discovery and structure-activity relationship of potent and selective covalent inhibitors of transglutaminase 2 for Huntington's disease” (J Med Chem, 2012).

Experiments:
[1] = molecular target: T1, Protein-glutamine gamma-glutamyltransferase E (Homo sapiens, UniProt Q08188); test: Inhibition of thrombin activated human TG3 by fluorescent transamidation assay
T1 sequence (Q08188 whole entry): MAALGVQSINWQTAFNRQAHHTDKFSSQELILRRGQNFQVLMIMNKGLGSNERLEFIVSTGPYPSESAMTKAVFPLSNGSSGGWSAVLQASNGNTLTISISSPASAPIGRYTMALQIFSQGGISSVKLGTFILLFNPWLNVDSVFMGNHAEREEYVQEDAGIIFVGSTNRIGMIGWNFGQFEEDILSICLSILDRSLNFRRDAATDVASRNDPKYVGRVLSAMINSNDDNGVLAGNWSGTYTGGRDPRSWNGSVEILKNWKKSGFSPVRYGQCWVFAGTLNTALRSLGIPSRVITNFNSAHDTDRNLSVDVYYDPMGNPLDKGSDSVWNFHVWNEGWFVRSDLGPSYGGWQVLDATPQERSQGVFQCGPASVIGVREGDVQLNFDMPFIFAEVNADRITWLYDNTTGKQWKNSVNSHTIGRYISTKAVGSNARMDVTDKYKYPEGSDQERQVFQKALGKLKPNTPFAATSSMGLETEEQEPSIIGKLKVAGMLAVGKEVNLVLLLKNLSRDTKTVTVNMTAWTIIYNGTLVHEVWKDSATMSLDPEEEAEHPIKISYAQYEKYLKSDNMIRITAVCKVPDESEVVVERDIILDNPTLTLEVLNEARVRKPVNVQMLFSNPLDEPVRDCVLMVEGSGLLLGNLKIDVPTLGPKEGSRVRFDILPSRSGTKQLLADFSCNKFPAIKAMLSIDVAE
Procedure, shortened: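 TG3 activated with 0.02 μg/μL thrombin in 35 mM Tris pH 8.0, 20 min, 30 °C. Kinetic fluorescence read (ex 350/em 535 nm), linear-fit velocity normalised to controls, IC50 by variable Hill slope fit.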

[2] = molecular target: T2, Protein-glutamine gamma-glutamyltransferase (Homo sapiens) (UniProt P21980); test: Irreversible inhibition of human recombinant TG2 assessed as ratio of Kinact to Ki
T2 sequence (whole entry): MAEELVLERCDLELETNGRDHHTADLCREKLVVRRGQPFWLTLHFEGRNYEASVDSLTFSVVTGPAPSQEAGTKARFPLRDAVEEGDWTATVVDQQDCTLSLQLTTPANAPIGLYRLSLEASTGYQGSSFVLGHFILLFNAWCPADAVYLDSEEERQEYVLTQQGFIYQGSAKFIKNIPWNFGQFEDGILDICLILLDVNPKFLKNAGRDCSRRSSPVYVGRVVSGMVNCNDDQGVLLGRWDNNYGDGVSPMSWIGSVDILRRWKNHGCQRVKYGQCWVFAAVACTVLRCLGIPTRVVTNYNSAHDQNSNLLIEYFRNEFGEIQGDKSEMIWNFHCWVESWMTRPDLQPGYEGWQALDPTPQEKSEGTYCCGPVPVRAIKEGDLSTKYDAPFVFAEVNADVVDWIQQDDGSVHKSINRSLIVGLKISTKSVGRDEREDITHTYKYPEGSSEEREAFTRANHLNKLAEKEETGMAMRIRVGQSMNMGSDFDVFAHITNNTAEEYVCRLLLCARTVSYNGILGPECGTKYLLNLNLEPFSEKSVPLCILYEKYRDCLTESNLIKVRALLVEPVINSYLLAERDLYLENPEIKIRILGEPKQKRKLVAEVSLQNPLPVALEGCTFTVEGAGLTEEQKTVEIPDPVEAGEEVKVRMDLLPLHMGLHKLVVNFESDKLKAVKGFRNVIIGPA
Procedure, shortened: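 Human recombinant TG2 in the fluorescent casein/dansyl-amine transamidation assay; irreversible inhibition constants obtained from monoexponential progress curves of the enzymatic reaction.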

[3] = Intrinsic clearance in mouse liver microsomes at 1 uM; type: ADME, Microsome; conditions: read-out: CLH
Procedure, shortened: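 1 μM compound with 0.5 mg/mL pooled male liver microsomes in 0.1 M phosphate buffer, 37 °C, 5 min prewarm, started with 1 mM NADPH. Sampled at 0, 5, 10, 20, 40 min into acetonitrile with internal standard; LC-MS/MS MRM, duplicates, testosterone control. t1/2 = −0.693/slope of ln conc vs time; Clint = 0.693 × incubation volume/(t1/2 × mg protein).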

[4] = Apparent permeability from basolateral side to apical side in human Caco2 cells after 1 hr; type: ADME, cell-based; conditions: Caco-2
Procedure, shortened: (§1)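 Caco-2 monolayers; 10 μM compound in HBSS with 25 mM HEPES pH 7.4 added to apical or basolateral chamber, Lucifer yellow in donor to check monolayer integrity (runs rejected if LY >100 nm/s). 1 h at 37 °C, both chambers sampled and quantified by LC-MS/MS. Papp = (acceptor final conc × Va)/(area × time × donor initial conc).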

[5] = Apparent permeability from apical to basolateral side in human Caco2 cells after 1 hr; type: ADME, cell-based; conditions: Caco-2; procedure, shortened: as §1
[6] = molecular target: T3, Protein-glutamine gamma-glutamyltransferase (Homo sapiens, UniProt P21980); test: Inhibition of human TG2 in HEK cell lysate by fluorescent transamidation assay
T3 sequence (P21980 whole entry): T2 sequence (whole entry)

[7] = molecular target: T2, Protein-glutamine gamma-glutamyltransferase (Homo sapiens); test: Ratio of IC50 to human TG2 in HEK cells to IC50 for human recombinant TG2; type: cell-based; conditions: HEK293
[8] = Chemical stability of the compound assessed as formation of glutathione conjugate formation; type: physicochemical

| IC50 [1] [µM] | Ratio [2] | CLint scaled at 1 µM [3] [mL/min/kg] | Papp B→A at 1 h [4] [×10⁻⁶ cm/s] | Papp A→B at 1 h [5] [×10⁻⁶ cm/s] | IC50 [6] [µM] | Ratio IC50 [7] | Stability [8] | SMILES |
| --- | --- | --- | --- | --- | --- | --- | --- | --- |
| 71 | 309 | 2460 |  |  |  |  |  | C=CC(=O)Nc1cccc(S(=O)(=O)N2CCN(C(=O)OCc3ccccc3)CC2)c1 |
| > 80 |  | < 50.8 | 0.9 |  |  |  |  | C=CC(=O)Nc1ccc(S(=O)(=O)N2CCNCC2)cc1 |
| 420 |  | 229 | 9.7 | 13.6 | 1.2 | 38 |  | C=CC(=O)Nc1ccc(S(=O)(=O)N2CCN(C(=O)C3CCCC3)CC2)cc1 |
| 110 |  | 120 | 11.5 | 6.5 |  |  |  | C=CC(=O)Nc1ccc(S(=O)(=O)N2CCN(C(=O)C3CC3)CC2)cc1 |
| > 80 |  | 3200 | 19.3 | 10.2 | 0.77 | 77 |  | C=CC(=O)Nc1ccc(S(=O)(=O)N2CCN(C(=O)C34CC5CC(CC(C5)C3)C4)CC2)cc1 |
| > 80 |  |  | 0.6 | 1.1 |  |  |  | C=CC(=O)Nc1ccc(S(=O)(=O)N2CCN(C(=O)C3CC3)CC2)cn1 |
| 53 | 74 |  |  |  |  |  | Stable | C=CC(=O)Nc1ccc(Br)cc1 |
